Experimental data from different studies.
PLG trypsin-like site: Plasminogen, trypsin-like site (PLG, Homo sapiens, UniProt P00747)
HTR3A: 5-hydroxytryptamine receptor 3A (HTR3A, Homo sapiens, UniProt P46098)
OPRD1: Delta-type opioid receptor (OPRD1, Homo sapiens, UniProt P41143)

CS(=O)(=O)c1cccc(OCCCC(=O)N[C@H]2C[C@@H]3C[C@@H]3C2=O)c1 (relative stereo) — EC50 (Transcriptional activator protein LasR (lasR, Pseudomonas aeruginosa, UniProt P25084, Y93F); reporter gene, agonist): 0.5 µM
CC(C)(C)[C@H](NC(=O)[C@H](CCONC(=N)N)NC(=O)Cc1ccc(CN)cc1)C(=O)N[C@@H](CCONC(=N)N)C(=O)NCc1ccc(C(=N)N)cc1 — Ki (PLG trypsin-like site; enzyme activity, inhibitor; pH 8): 19 µM
O=C(NCc1ccncc1)Nc1ccc(S(=O)(=O)N2CC3CCC(C2)O3)cc1 — Kd (Nicotinamide phosphoribosyltransferase (NAMPT, Homo sapiens, UniProt P43490); ligand displacement, FP): 2 to 6 µM
COc1cc(C(=O)N2CC[C@@H](O)[C@@H](N)C2)cc2nc(-c3cc4ccccc4n3CC3CC3)n(C)c12 — EC50 (HTR3A; calcium signal, agonist): 50.1 µM
CCC(C)[C@@H](CNC)N1CCN(CCC23CC4CC(CC(C4)C2)C3)[C@H](C(C)C)C1 (some centres unmarked) — IC50 (OPRD1; cell-free assay): > 10 µM
On1ccc2ccccc2c1=S — Ki (Carbonic anhydrase 2 (CA2, Homo sapiens, UniProt P00918); enzyme activity, inhibitor, absorbance; pH 8): 15 µM
CC(C)(C)[C@H](NC(=O)[C@H](CCONC(=N)N)NC(=O)Cc1ccc(CN)cc1)C(=O)N[C@@H](CCCCN)C(=O)NCc1ccc(C(=N)N)cc1 — Ki (PLG trypsin-like site; enzyme activity, inhibitor; pH 8): 21 µM
CC(=O)Nc1ccc(O)cc1 — Ki (NAD(P)H dehydrogenase [quinone] 1 (NQO1, Homo sapiens, UniProt P15559); enzyme activity, inhibitor, absorbance): > 1000 µM
Cc1cn([C@@H]2CC[C@H](OC(C(=O)O)C(=O)O)C2)c(=O)[nH]c1=O — Ki (Gag-Pol polyprotein, reverse transcriptase (gag-pol, Human immunodeficiency virus 1, UniProt P03366); enzyme activity, inhibitor): 6.6 µM
CCC(C)[C@@H](CNC)N1CCN(CCCC2CCCCC2)[C@H](C(C)C)C1 (some centres unmarked) — IC50 (OPRD1; cell-free assay): > 10 µM
CCOC(=O)c1cncn1[C@@H](C)c1ccc(C2(C(F)(F)F)N=N2)cc1 — IC50 (HTR3A; ion current, two-electrode voltage clamp; oocytes): 9 µM
CC[C@H](C)[C@H](NC(=O)[C@H](Cc1ccccc1)NC(=O)[C@H](CC(=O)O)NC(=O)[C@H](CCCNC(=N)N)NC(=O)[C@@H](NC(=O)[C@H](C)NC(=O)[C@H](CC(C)C)NC(=O)[C@H](CC(N)=O)NC(=O)[C@H](CC(=O)O)NC(=O)[C@H](CC(C)C)NC(=O)[C@@H](NC(=O)[C@@H](NC(=O)[C@H](CO)NC(=O)[C@H](CCSC)NC(=O)[C@H](CCC(=O)O)NC(=O)[C@H](CC(=O)O)NC(=O)[C@H](CO)NC(=O)[C@H](Cc1ccccc1)NC(=O)[C@H](CO)NC(=O)CNC(=O)[C@H](CC(=O)O)NC(=O)[C@H](C)NC(=O)[C@@H](N)Cc1c[nH]cn1)[C@@H](C)O)[C@@H](C)CC)[C@@H](C)O)C(=O)N[C@@H](CC(N)=O)C(=O)N[C@@H](Cc1c[nH]c2ccccc12)C(=O)N[C@@H](CC(C)C)C(=O)N[C@H](C(=O)N[C@@H](CCC(N)=O)C(=O)N[C@H](C(=O)N[C@@H](CCCCN)C(=O)N[C@H](C(=O)N[C@H](C(=O)N[C@@H](CC(=O)O)C(=O)O)[C@@H](C)O)[C@@H](C)CC)[C@@H](C)O)[C@@H](C)CC — EC50 (Gastric inhibitory polypeptide receptor (GIPR, Homo sapiens, UniProt P48546); reporter gene, agonist, luciferase): > 1 µM
C[C@H](N)Cn1ncc2ccc3c(c21)CCCO3 — Ki (Alpha-2A adrenergic receptor (ADRA2A, Homo sapiens, UniProt P08913); ligand displacement, radioligand): 6.26 µM
CNC[C@@H](Cc1ccc(O)cc1)N1CCN(CC2CCCCCC2)[C@@H](C(C)C)C1 — IC50 (OPRD1; cell-free assay): > 10 µM
O=C(CCCOc1cccc(Br)c1)N[C@H]1C[C@@H]2C[C@@H]2C1=O (relative stereo) — EC50 (Transcriptional activator protein LasR (lasR, Pseudomonas aeruginosa, UniProt P25084, R61A); reporter gene, agonist): 0.13 µM
CCC(C)[C@@H](CNC)N1CCN(CCC2CC3CCC2C3)[C@H](C(C)C)C1 (some centres unmarked) — IC50 (OPRD1; cell-free assay): > 10 µM
CC(C)(C)[C@H](NC(=O)[C@H](CCONC(=N)N)NC(=O)Cc1ccc(CNC(=N)N)cc1)C(=O)N[C@@H](CCCCN)C(=O)NCc1ccc(C(=N)N)cc1 — Ki (PLG trypsin-like site; enzyme activity, inhibitor; pH 8): 28 µM
